Compound activity: PubChem, several laboratories
p-CIP stab down: compounds decreasing mouse p/CIP protein stability. F442A p/CIP-EGFP cells, EGFP fluorescence, 16 h. decrease of EGFP signal, % at 10 µM. 0.01% of 290,000 active. AID 1984;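 active = EGFP signal decrease of at least 30% at 10 µM or well 3 SD below plate mean, unless failing retest; inactive = the rest, including hits failing retest or dose response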
ABCB6 inh 2: human ABCB6 transporter inhibition. Q9NP58. K562-ABCB6 porphyrin accumulation, flow cytometry, 1 h; stronger effect = lower value. 0.19% of 360,000 active. AID 602162. fluorescence ratio to DMSO, % at 10 µM;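 active = fluorescence ratio to DMSO below 75%, the collection mean minus 3 SD; inconclusive = too few cells collected in the well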;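 note: signal is porphyrin accumulated inside mitochondria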
Dynein transport: blocks dynein driven cargo transport along microtubules; AID 1381; z-score, hits read low; 0.47% of 220,000 active; 3617.4 mouse cells, GR-EGFP nuclear translocation imaging; test concentration mostly 20 µM; stimulated with dexamethasone, 1 µM; stronger effect = lower value;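 active = plate z-score of nuclear minus cytoplasmic receptor signal below a set negative limit, without overly bright fluorescence or cell loss, cut at about -3.5 in these data, passing the limit was not always enough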;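 note: z-score of nuclear minus cytoplasmic ring GR-EGFP intensity difference per well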
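Buffer or medium – tet-free medium with charcoal-stripped serum · Signal – automated 10x imaging of fixed Hoechst-stained cells · Also added – dexamethasone agonist, 1.0 µM final, for 30 min · Incubation – induction 48 h, compound 1 h, agonist 30 min · Read-out – GR-EGFP nuclear translocation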
V-ATPase pH: yeast V-ATPase proton transport regulation by pHLuorin; 0.37% of 350,000 active; AID 504577; S. cerevisiae, pHLuorin cytosolic pH fluorescence; response, % at 10 µM; in the data active = response mostly above about 7.3%, no sharp cut-off; inactive = mostly below about 5.4%; note: actives read high
KCC2 mod: modulates chloride dependent transport by human KCC2; 2.2% of 190,000 active; Q9H2X9; AID 1456; KCC2 cells, thallium flux FluoZin-2 fluorescence; B-score of Tl+ flux slope (higher = more flux/activation; lower = inhibition) at 10 µM;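 active = thallium flux slope and its plate-corrected score both differing from the plate sample mean at a set confidence after two filtering rounds, in either direction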;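 note: slope of fluorescence scaled to starting intensity during 10 to 20 s after thallium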
Target sequence (Q9H2X9 whole entry, looked up): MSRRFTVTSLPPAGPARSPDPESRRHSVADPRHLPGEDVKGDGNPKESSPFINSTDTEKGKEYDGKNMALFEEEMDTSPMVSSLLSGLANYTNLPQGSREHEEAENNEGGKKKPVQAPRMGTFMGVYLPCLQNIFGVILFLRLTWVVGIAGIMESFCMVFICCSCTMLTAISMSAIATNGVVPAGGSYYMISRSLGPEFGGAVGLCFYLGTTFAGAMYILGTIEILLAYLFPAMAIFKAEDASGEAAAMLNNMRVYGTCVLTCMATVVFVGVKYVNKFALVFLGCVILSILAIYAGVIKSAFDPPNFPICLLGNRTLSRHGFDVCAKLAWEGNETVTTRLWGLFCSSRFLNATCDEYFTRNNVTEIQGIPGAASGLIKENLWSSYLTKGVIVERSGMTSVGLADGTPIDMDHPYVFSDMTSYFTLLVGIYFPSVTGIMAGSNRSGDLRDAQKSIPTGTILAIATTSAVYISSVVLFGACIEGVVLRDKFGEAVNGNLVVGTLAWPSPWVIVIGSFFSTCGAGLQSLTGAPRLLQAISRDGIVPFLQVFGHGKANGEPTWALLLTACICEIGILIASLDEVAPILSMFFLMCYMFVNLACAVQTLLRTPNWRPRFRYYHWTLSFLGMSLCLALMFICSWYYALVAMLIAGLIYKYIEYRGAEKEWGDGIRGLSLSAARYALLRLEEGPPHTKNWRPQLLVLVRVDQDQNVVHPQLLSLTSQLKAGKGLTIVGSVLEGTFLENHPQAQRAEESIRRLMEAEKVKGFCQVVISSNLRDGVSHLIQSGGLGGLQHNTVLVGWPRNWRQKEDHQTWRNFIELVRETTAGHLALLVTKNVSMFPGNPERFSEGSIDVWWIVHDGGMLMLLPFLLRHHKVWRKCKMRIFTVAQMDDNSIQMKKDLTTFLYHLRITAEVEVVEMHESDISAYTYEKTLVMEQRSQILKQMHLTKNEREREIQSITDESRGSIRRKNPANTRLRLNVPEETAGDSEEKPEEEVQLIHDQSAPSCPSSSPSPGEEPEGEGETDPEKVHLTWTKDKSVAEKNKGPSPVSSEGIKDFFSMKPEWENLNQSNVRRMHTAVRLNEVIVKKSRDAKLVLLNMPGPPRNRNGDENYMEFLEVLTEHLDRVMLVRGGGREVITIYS
KCC2 sec1: KCC2 (human) modulation, secondary assay; HEK293-KCC2, thallium flux, FluoZin2 fluorescence; stronger effect = higher value; normalised thallium flux (F/F0 slope) at 10 µM; shares compounds with KCC2 mod; 15% of 3,700 active;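 active = thallium flux slope above the same plate's solvent-only control mean plus 3 SD; inconclusive = the two replicate wells disagree; inactive = no significant difference from solvent-only control wells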
KCC2 bumet counter: thallium flux persisting under bumetanide in KCC2 cells, counter-screen secondary assay; 49% of 3,700 active; HEK293-KCC2 + bumetanide/ouabain, thallium flux FluoZin2; stronger effect = higher value; shares compounds with KCC2 mod; normalized thallium flux at 10 µM;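 active = thallium entry rate above the same plate's blocked-transporter control wells by more than 3 SD; inconclusive = the two repeat wells disagree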;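 note: raw slope of fluorescence over initial fluorescence between 10 and 20 s after thallium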
KCC2 sec2: KCC2 (human) modulation, second secondary assay | shares compounds with KCC2 mod | HEK293-KCC2, thallium flux FluoZin2 fluorescence; actives lie on both sides; F/F0 rise rate, 10–20 s post-thallium | normalized thallium flux at 10 µM | 23% of 3,700 active | AID 1715;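 active = thallium flux slope more than 3 SD above or below the plate's solvent-only control mean, mostly below; inconclusive = the two repeat wells disagreed; inactive = no significant shift from solvent-only controls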
HEK counter1: acts in parental HEK cells, KCC2 counter-screen. shares compounds with KCC2 mod. HEK293 parental cells, thallium flux FluoZin2, ouabain; baseline-ratio fluorescence slope, 10–20 s after thallium. thallium flux rate (normalised fluorescence) at 10 µM. 46% of 3,700 active;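 active = thallium flux rate significantly above the same plate's solvent-only control wells, beyond their mean plus 3 SD; inconclusive = the two replicate wells gave conflicting results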
KCC2 retest ouab: confirmation of human KCC2 modulators with ouabain | shares compounds with KCC2 mod | 48% of 3,700 active | raw Tl+ flux slope (below DMSO = inhibition, above = activation) at 10 µM | HEK293-KCC2, thallium flux FluoZin2 fluorescence; bidirectional: low = inhibitor, high = activator | AID 1717;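 active = thallium flux slope beyond 3 SD from same-plate DMSO control mean in most replicates, usually higher, sometimes lower; inconclusive = repeat tests gave conflicting results; inactive = no significant difference from controls in most replicates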;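 note: slope of initial-normalized fluorescence between seconds 10 and 20 after thallium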
HEK293 Tl flux2: counter-screen for KCC2 modulators: effect in parental HEK293 cells. shares compounds with KCC2 mod. thallium flux FluoZin-2 fluorescence slope. thallium flux slope at 10 µM. 33% of 3,700 active;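 active = thallium flux slope above the same plate's solvent-control mean plus 3 SD in both duplicate wells; inconclusive = duplicate wells that disagreed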;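 note: run without ouabain in cells lacking the KCC2 cotransporter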
Large screens that a line does not name were inactive (follow-up assays come after a bar, where shown). Shown is part of a subset that was picked to be rich in hits.

COc1cccc(-c2nnc(-c3ccc(C)o3)o2)c1	none
Cc1nn(C)c(Oc2ccc(Cl)cc2)c1C(=O)Nc1ccc(F)cc1F	none (no result: KCC2 mod)
CCNC(=S)N=Nc1c(O)n(Cc2ccc(Cl)cc2)c2ccccc12	KCC2 mod 14 | KCC2 sec1 0.012 | KCC2 bumet counter 0.071 | KCC2 sec2 inactive | HEK counter1 0.03 | KCC2 retest ouab 0.041 | HEK293 Tl flux2 0.011
O=C(NCCc1cn2ccccc2n1)c1cc(COc2c(F)cccc2F)on1	KCC2 mod -4 | KCC2 sec1 inconclusive | KCC2 bumet counter inconclusive | KCC2 sec2 inconclusive | HEK counter1 inactive | KCC2 retest ouab 0.016 | HEK293 Tl flux2 inactive
COc1ccc2cc(CCNC(=O)c3ccc(S(=O)(=O)N4CCCC4)cc3)c(=O)[nH]c2c1	none (no result: Dynein transport, KCC2 mod)
S=c1[nH]nc(-c2ccccc2)n1/N=C/c1ccc(Cl)cc1	none (no result: Dynein transport, KCC2 mod)
CCOC(=O)c1c(N2C(=O)Nc3cc(Cl)c(Cl)cc3N2O)sc2c1CCCCC2	KCC2 mod -5.2 | KCC2 sec1 inactive | KCC2 bumet counter 0.013 | KCC2 sec2 inactive | HEK counter1 inactive | KCC2 retest ouab inconclusive | HEK293 Tl flux2 inactive
Cc1ccc(C(=S)N2CCN(Cc3ccccc3)CC2)cc1	KCC2 mod -3.3 | KCC2 sec1 inconclusive | KCC2 bumet counter inactive | KCC2 sec2 inactive | HEK counter1 inactive | KCC2 retest ouab 0.015 | HEK293 Tl flux2 inactive
NC(=S)c1ncc(C(F)(F)F)cc1Cl	none
CCOc1ccc(S(=O)(=O)N2CCN=C2c2ccccc2)c(C)c1C	none (no result: Dynein transport, KCC2 mod)
O=C(NCc1cccnc1)c1ccc(COc2ccccc2Br)o1	KCC2 mod -4.68 | KCC2 sec1 inactive | KCC2 bumet counter inactive | KCC2 sec2 0.0292 | HEK counter1 inactive | KCC2 retest ouab 0.0145 | HEK293 Tl flux2 inactive
Cc1cn([C@H]2C[C@H](O)[C@@H](CNC(=O)[C@H](N)C3CC3)O2)c(=O)[nH]c1=O	none (no result: p-CIP stab down, Dynein transport, KCC2 mod)
O=C(Nc1ccccc1)/C(=C\c1ccncc1)NC(=O)c1ccccc1	KCC2 mod 5.4 | KCC2 sec1 inactive | KCC2 bumet counter inactive | KCC2 sec2 inactive | HEK counter1 inconclusive | KCC2 retest ouab inactive | HEK293 Tl flux2 inactive
Cc1cc(C)nc(SCc2nnc(SCC(=O)Nc3nccs3)n2Cc2ccco2)n1	none
Cc1ccc(C)c(NC(=O)C2CCN(C(=O)c3cccs3)CC2)c1	none (no result: Dynein transport, KCC2 mod)
CC(Oc1ccccc1F)C(=O)NNC(=O)c1cc2ccccc2o1 (stereo not given)	none (no result: KCC2 mod) | KCC2 sec1 inactive | KCC2 bumet counter 0.028 | KCC2 sec2 inactive | HEK counter1 0.022 | KCC2 retest ouab 0.03 | HEK293 Tl flux2 0.016
COc1ccc(C(=O)/C=C/C(=O)N(Cc2ccccc2)C(C(=O)NC2CCCCC2)c2ccncc2)c(O)c1 (stereo not given)	none
CCCCCCN1C(=O)C(O)=C(C(C)=O)C1c1ccc(Cl)cc1 (stereo not given)	KCC2 mod -3.3 | KCC2 sec1 inactive | KCC2 bumet counter inconclusive | KCC2 sec2 inactive | HEK counter1 inactive | KCC2 retest ouab 0.014 | HEK293 Tl flux2 inactive
